Data taken from ChEMBL document CHEMBL1134126, “Phenylcyanoguanidines as inhibitors of glucose-induced insulin secretion from beta cells” (Bioorg Med Chem Lett, 2001).
pIC50: −log10 of the molar value.

How the values were obtained:
[1] = In vitro membrane potential on murine betaTC3 cells; NA=not active; format: functional, Mus musculus
Beta-TC6 [2] = assay: Percent efficacy of compound for the in vitro inhibition of insulin release from murine beta-TC6 cells; format: functional, Mus musculus
In short: (§1)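 βTC6 cells washed twice in NN buffer (pH-buffered Krebs-type saline with HEPES) plus 0.1% BSA, preincubated 60 min, then incubated 3 h with 22 mM glucose, 0.1 mM IBMX and serial compound dilutions. Supernatant insulin measured by competition ELISA against rat insulin standards with peroxidase-labelled insulin and TMB read-out. EC50 (potency) and percentage inhibition (efficacy) derived from curves; at least two experiments.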

Beta-TC6 [3] = assay: In vitro inhibition of insulin release from murine beta-TC6 cells; format: functional, cell-based; settings: Mus musculus; in short: as §1
Rattus norvegicus [4] = organism: Rattus norvegicus; assay: In vitro ability to relax phenylephrine contracted rat aorta rings; format: functional
[5] = In vitro membrane potential on murine beta-TC3 cells; NA= not active; format: functional, Mus musculus
[6] = In vitro membrane potential on murine beta-TC3 cells; format: functional; settings: Mus musculus
Rattus norvegicus [7] = organism: Rattus norvegicus; assay: Concentration required for the inhibition of insulin release from rat islets; format: functional
In short: (§2)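 Rat islets isolated by collagenase digestion and Ficoll gradient (40–13%), cultured overnight in RPMI/10% FCS/11 mM glucose, then 10 islets per well overnight in DMEM/10% FCS/3 mM glucose. Tested as for βTC6: NN buffer with 0.1% BSA, 3 h with 22 mM glucose and compound dilutions, no IBMX; insulin by competition ELISA.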

Rattus norvegicus [8] = organism: Rattus norvegicus; assay: Compound was evaluated for the inhibition of insulin release from rat islets; format: functional; in short: as §2

| SMILES | IC50 [1] | pIC50 (Beta-TC6 [3]) | pIC50 (Rattus norvegicus [4]) | IC50 [5] | pIC50 [6] | pIC50 (Rattus norvegicus [7]) | pIC50 (Rattus norvegicus [8]) | Efficacy (Beta-TC6 [2]) [%] |
| --- | --- | --- | --- | --- | --- | --- | --- | --- |
| CC(/N=C(\NC#N)Nc1cc(C(F)(F)F)cc(C(F)(F)F)c1)C(C)(C)C (configuration not stated) |  | 5.34 | 5.06 | Not Active |  |  |  | 78 |
| CC(/N=C(\NC#N)Nc1cccc(C(F)(F)F)c1)C(C)(C)C (configuration not stated) |  | < 4.00 | 4.06 |  | < 4.00 |  |  | 29 |
| CCC(C)(C)/N=C(\NC#N)Nc1cc(C(F)(F)F)cc(C(F)(F)F)c1 |  |  | 6.05 | Not Active |  |  |  |  |
| CC(N/C(=N\C#N)Nc1ccncc1)C(C)(C)C (configuration not stated) [PINACIDIL ANHYDROUS] |  |  | 5.82 |  |  |  |  |  |
| CCC/N=C(\NC#N)Nc1cc(C(F)(F)F)cc(C(F)(F)F)c1 |  | 5.30 | 4.91 |  | 6.05 |  |  | 58 |
| CCC(C)(C)/N=C(\NC#N)Nc1cccnc1 |  |  | 6.60 |  |  |  |  |  |
| CC(C)CC/N=C(\NC#N)Nc1cc(C(F)(F)F)cc(C(F)(F)F)c1 |  | 5.70 | 5.25 |  | 6.30 |  |  | 77 |
| CC1=Nc2ccc(Cl)cc2S(=O)(=O)N1 [DIAZOXIDE] |  | 4.65 | 4.94 |  | 4.11 |  | 5.21 | 23 |

Now from value to molecule, other results behind:

| IC50 [1] | pIC50 (Beta-TC6 [3]) | pIC50 (Rattus norvegicus [4]) | IC50 [5] | pIC50 [6] | pIC50 (Rattus norvegicus [7]) | pIC50 (Rattus norvegicus [8]) | SMILES | Efficacy (Beta-TC6 [2]) [%] |
| --- | --- | --- | --- | --- | --- | --- | --- | --- |
| Not Active | 5.64 | 6.52 |  |  |  |  | CCC(C)(C)/N=C(\NC#N)Nc1cc(Cl)cc(Cl)c1 | 57 |
|  | 6.15 | 4.73 |  | 5.40 |  |  | CC(C)CC/N=C(\NC#N)Nc1cc(Cl)cc(Cl)c1 | 72 |
|  | 5.41 | 4.10 |  | 4.89 | 5.32 |  | COc1cc(N/C(=N/CCC(C)C)NC#N)cc(C(F)(F)F)c1 | 79 |
|  | 5.43 | 4.51 |  | 4.44 |  |  | CCC/N=C(\NC#N)Nc1cc(Cl)cc(Cl)c1 | 50 |
|  | 4.57 | 6.30 |  | 4.72 | 5.66 |  | CC(/N=C(\NC#N)Nc1cc(Cl)cc(Cl)c1)C(C)(C)C (configuration not stated) | 86 |
